Measured values from ChEMBL document CHEMBL4406859, “Antitumor and antiviral activities of 4-substituted 1,2,3-triazolyl-2,3-dibenzyl-L-ascorbic acid derivatives” (Eur J Med Chem, 2019).
pEC50, pIC50: −log10 of the molar value. The source made the active and inactive calls. The calls are words filed in the database; no cut-off is given here.

Legend:
Influenza A virus [1] = assay: Antiviral activity against Influenza A virus (A/Ned/378/05(H1N1)) infected in dog MDCK cells assessed as reduction in virus-induced cytopathogenicity incubated for 7 days by microscopic analysis; assay type: functional, organism-based
Influenza A virus H3N2 [2] = assay: Antiviral activity against Influenza A virus (A/HK/7/87(H3N2)) infected in dog MDCK cells assessed as reduction in virus-induced cytopathogenicity incubated for 7 days by microscopic analysis; assay type: functional, organism-based; settings: A/Hong Kong/7/1987(H3N2); for pEC50: 168 h
Influenza B virus [3] = assay: Antiviral activity against Influenza B virus (B/Ned/537/05) infected in dog MDCK cells assessed as reduction in virus-induced cytopathogenicity incubated for 7 days by microscopic analysis; assay type: functional, organism-based; settings: for pEC50: 168 h
Influenza A virus [4] = assay: Antiviral activity against Influenza A virus (A/Ned/378/05(H1N1)) infected in dog MDCK cells assessed as reduction in virus-induced cytopathogenicity incubated for 7 days by MTS assay; assay type: functional, organism-based
Influenza A virus H3N2 [5] = assay: Antiviral activity against Influenza A virus (A/HK/7/87(H3N2)) infected in dog MDCK cells assessed as reduction in virus-induced cytopathogenicity incubated for 7 days by MTS assay; assay type: functional, organism-based; settings: A/Hong Kong/7/1987(H3N2); for pEC50: 168 h
Influenza B virus [6] = assay: Antiviral activity against Influenza B virus (B/Ned/537/05) infected in dog MDCK cells assessed as reduction in virus-induced cytopathogenicity incubated for 7 days by MTS assay; assay type: functional, organism-based; settings: for pEC50: 168 h
[7] = Cytotoxicity against dog MDCK cells assessed as minimum cytotoxic concentration by observing alteration in cell morphology incubated for 3 days by microscopic analysis; assay type: cell-based, Canis lupus familiaris
MDCK = assay: Cytotoxicity against dog MDCK cells assessed as reduction in cell viability incubated for 3 days by coulter counter method; assay type: cell-based, Canis lupus familiaris; settings: mdck, 72 h
A549 = assay: Antiproliferative activity against human A549 cells assessed as reduction in cell viability incubated for 72 hrs by MTT assay; assay type: functional, cell-based; settings: A549, 72 h
Method in brief: (§1)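 Cells (ATCC) grown in DMEM with 10 FBS, penicillin/streptomycin, 2 mM glutamine, 37 °C, 5 CO2. 5000 cells/well seeded; after 24 h, freshly prepared dilutions at five concentrations (0.01–100 μM) added for 72 h. MTT read-out; absorbance converted to percentage growth by NIH formulas. Two experiments in quadruplicate; IC50 by linear regression.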

CFPAC-1 = assay: Antiproliferative activity against human CFPAC-1 cells assessed as reduction in cell viability incubated for 72 hrs by MTT assay; assay type: functional, cell-based; method in brief: as §1
HCT-116 = assay: Antiproliferative activity against human HCT116cells assessed as reduction in cell viability incubated for 72 hrs by MTT assay; assay type: functional, cell-based; settings: HCT-116, 72 h; method in brief: as §1
HeLa = assay: Antiproliferative activity against human HeLa cells assessed as reduction in cell viability incubated for 72 hrs by MTT assay; assay type: functional, cell-based; method in brief: as §1
HepG2 = assay: Antiproliferative activity against human HepG2 cells assessed as reduction in cell viability incubated for 72 hrs by MTT assay; assay type: functional, cell-based; settings: HepG2, 72 h; method in brief: as §1
MCF7 = assay: Antiproliferative activity against human MCF7 cells assessed as reduction in cell viability incubated for 72 hrs by MTT assay; assay type: functional, cell-based; settings: MCF7, 72 h; method in brief: as §1
SW-620 = assay: Antiproliferative activity against human SW620 cells assessed as reduction in cell viability incubated for 72 hrs by MTT assay; assay type: functional, cell-based; settings: SW-620, 72 h; method in brief: as §1
HFF = assay: Cytotoxicity against human HFF cells assessed as reduction in cell viability incubated for 72 hrs by MTT assay; assay type: cell-based; method in brief: as §1
Cytomegalovirus [8] = assay: Antiviral activity against Cytomegalovirus AD169 infected in human HELF cells assessed as reduction in virus-induced cytopathogenicity incubated for 7 days by Giemsa staining based microscopic analysis; assay type: functional, organism-based; settings: Human betaherpesvirus 5, AD169, HELF, 168 h
Method in brief: (§2)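 Confluent HEL fibroblasts infected with CMV (Davis or AD-169) at 100 PFU/well for 2 h. Residual virus removed, then medium with graded compound concentrations added (duplicate). Incubated 7 days at 37 °C. Cytopathogenicity scored microscopically after ethanol fixation and Giemsa staining. EC50 read from plots of % cytopathogenicity versus concentration.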

Cytomegalovirus [9] = assay: Antiviral activity against Cytomegalovirus Davis infected in human HELF cells assessed as reduction in virus-induced cytopathogenicity incubated for 7 days by Giemsa staining based microscopic analysis; assay type: functional, organism-based; settings: Human betaherpesvirus 5, Davis, 168 h; method in brief: as §2
Human alphaherpesvirus 3 [10] = assay: Antiviral activity against thymidine kinase deficient Varicella zoster virus infected in human HELF cells assessed as reduction in virus-induced cytopathogenicity incubated for 7 days by Giemsa staining based microscopic analysis; assay type: functional, organism-based; settings: Human alphaherpesvirus 3, HELF, 168 h
Human alphaherpesvirus 3 [11] = assay: Antiviral activity against thymidine kinase positive Varicella zoster virus infected in human HELF cells assessed as reduction in virus-induced cytopathogenicity incubated for 7 days by Giemsa staining based microscopic analysis; assay type: functional, organism-based; settings: Human alphaherpesvirus 3, HELF, 168 h
[12] = Cytotoxicity against human HELF cells assessed as minimum cytotoxic concentration by observing alteration in cell morphology incubated for 3 days by microscopic analysis; assay type: cell-based; settings: HELF cells
Method in brief: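 Read-out is the minimum cytotoxic concentration (MCC): the lowest compound concentration giving a microscopically detectable change in cell morphology. Measured on confluent human embryonic lung (HEL) fibroblast cultures exposed to a range of compound concentrations.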

[13] = Cytotoxicity against human HELF cells assessed as reduction in cell viability incubated for 3 days by coulter counter method; assay type: cell-based; settings: 72 h
Method in brief: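 HEL cells seeded at 5 x 10^3/well and allowed to proliferate 24 h, then exposed to graded compound concentrations for 3 days at 37 °C. Cell number counted with a Coulter counter.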

Human alphaherpesvirus 1 [14] = assay: Antiviral activity against Herpes simplex virus 1 KOS infected in human HELF cells assessed as reduction in virus-induced cytopathogenicity incubated for 7 days by microscopic analysis; assay type: functional, organism-based; settings: strain KOS
Human alphaherpesvirus 2 = assay: Antiviral activity against Herpes simplex virus 2 G infected in human HELF cells assessed as reduction in virus-induced cytopathogenicity incubated for 7 days by microscopic analysis; assay type: functional, organism-based
Human alphaherpesvirus 1 [15] = assay: Antiviral activity against Herpes simplex virus 1 TK-KOS-ACV infected in human HELF cells assessed as reduction in virus-induced cytopathogenicity incubated for 7 days by microscopic analysis; assay type: functional, organism-based
Human adenovirus 2 = assay: Antiviral activity against Human adenovirus 2 infected in human HELF cells assessed as reduction in virus-induced cytopathogenicity incubated for 7 days by microscopic analysis; assay type: functional, organism-based
Human coronavirus 229E = assay: Antiviral activity against Human coronavirus 229E infected in human HELF cells assessed as reduction in virus-induced cytopathogenicity incubated for 7 days by microscopic analysis; assay type: functional, organism-based
Coxsackievirus B4 = assay: Antiviral activity against Human coxsackievirus B4 infected in vero cells assessed as reduction in virus-induced cytopathogenicity incubated for 7 days by microscopic analysis; assay type: functional, organism-based
Reovirus sp. = assay: Antiviral activity against Reovirus infected in vero cells assessed as reduction in virus-induced cytopathogenicity incubated for 7 days by microscopic analysis; assay type: functional, organism-based
Sindbis virus = assay: Antiviral activity against Sindbis virus infected in vero cells assessed as reduction in virus-induced cytopathogenicity incubated for 7 days by microscopic analysis; assay type: functional, organism-based
[16] = Influenza A virus, A/Ned/378/05(H1N1), MDCK, 168 h

| SMILES | pEC50 (Influenza A virus H3N2 [2]) | pEC50 (Influenza B virus [3]) | pEC50 (Influenza A virus H3N2 [5]) | pEC50 (Influenza B virus [6]) | MCC at 72 h [7] [µM] | CC50 (MDCK) [µM] | pIC50 (A549) | pIC50 (HCT-116) | pIC50 (HeLa) | pIC50 (HepG2) | pIC50 (MCF7) | pIC50 (SW-620) | pIC50 (HFF) | pEC50 (Cytomegalovirus [8]) | pEC50 (Cytomegalovirus [9]) | pEC50 (Human alphaherpesvirus 3 [10]) | pEC50 (Human alphaherpesvirus 3 [11]) | MCC at 72 h [12] [µM] | CC50 [13] [µM] | Activity (Influenza A virus [1]) | also measured |
| --- | --- | --- | --- | --- | --- | --- | --- | --- | --- | --- | --- | --- | --- | --- | --- | --- | --- | --- | --- | --- | --- |
| CC(N)C12CC3CC(CC(C3)C1)C2 (stereo not given) [RIMANTADINE] | 8.00 | < 3.70 | 8.00 | < 3.70 | > 200 | > 200 | – | – | – | – | – | – | – | – | – | – | – | – | – | – | pEC50 (Influenza A virus [1]; [16]): < 3.70; pEC50 (Influenza A virus [4]; [16]): < 3.70 |
| O=C1O/C(=C\Cn2cc(-c3ccc(Br)cc3)nn2)C(OCc2ccccc2)=C1OCc1ccccc1 | – | – | – | – | – | – | < 4.00 | < 4.00 | 4.61 | < 4.00 | < 4.00 | < 4.00 | < 4.00 | < 4.00 | 5.05 | < 4.00 | 4.35 | > 100 | > 100 | inactive | pIC50 (CFPAC-1; Homo sapiens, CFPAC-1, 72 h, read-out: IC50): < 4.00; Activity (Influenza A virus H3N2 [2]): inactive; Activity (Influenza B virus [3]): inactive; Activity (Influenza A virus [4]): inactive; Activity (Influenza A virus H3N2 [5]): inactive; Activity (Influenza B virus [6]): inactive; Activity (Human alphaherpesvirus 1 [14]): inactive; Activity (Human alphaherpesvirus 2): inactive; Activity (Human alphaherpesvirus 1 [15]): inactive; Activity (Human adenovirus 2): inactive; Activity (Human coronavirus 229E): inactive; Activity (Coxsackievirus B4): inactive; Activity (Reovirus sp.): inactive; Activity (Sindbis virus): inactive |
| O=C1O/C(=C\Cn2cc(-c3cc(F)cc(F)c3)nn2)C(OCc2ccccc2)=C1OCc1ccccc1 | – | – | – | – | – | – | < 4.00 | < 4.00 | 4.75 | < 4.00 | < 4.00 | < 4.00 | < 4.00 | 5.03 | 5.05 | < 4.00 | 4.84 | 100 | > 100 | inactive | IC50 (CFPAC-1; cfpac-1): Not Active; Activity (Influenza A virus H3N2 [2]): inactive; Activity (Influenza B virus [3]): inactive; Activity (Influenza A virus [4]): inactive; Activity (Influenza A virus H3N2 [5]): inactive; Activity (Influenza B virus [6]): inactive; Activity (Human alphaherpesvirus 1 [14]): inactive; Activity (Human alphaherpesvirus 2): inactive; Activity (Human alphaherpesvirus 1 [15]): inactive; Activity (Human adenovirus 2): inactive; Activity (Human coronavirus 229E): inactive; Activity (Coxsackievirus B4): inactive; Activity (Reovirus sp.): inactive; Activity (Sindbis virus): inactive |
| CC(=O)N[C@H]1[C@H]([C@H](O)[C@H](O)CO)OC(C(=O)O)=C[C@@H]1N=C(N)N [ZANAMIVIR] | 6.40 | 6.40 | 8.00 | 6.40 | > 100 | ≥ 100 | – | – | – | – | – | – | – | – | – | – | – | – | – | – | – |
